Converted amounts (≈) assume the structure as drawn.
Tests used:
Staphylococcus aureus [1] = test: Antibacterial activity against Staphylococcus aureus Oxford assessed as growth inhibition after 18 hrs by serial dilution method; format: functional
How it was run: (§1)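 Agar dilution MIC: serial dilutions in nutrient agar, each spot-inoculated with 0.001 mL of undiluted overnight broth culture. MIC read after 18 h incubation at 37 °C.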

Klebsiella aerogenes = test: Antibacterial activity against Klebsiella aerogenes assessed as growth inhibition after 18 hrs by serial dilution method; format: functional; how it was run: as §1
Staphylococcus aureus [2] = test: Antibacterial activity against beta-lactamase producing benzylpenicillin-resistant Staphylococcus aureus Russell assessed as growth inhibition after 18 hrs by serial dilution method; format: functional
Proteus mirabilis = test: Antibacterial activity against Proteus mirabilis assessed as growth inhibition after 18 hrs by serial dilution method; format: functional; how it was run: as §1
Escherichia coli = test: Antibacterial activity against Escherichia coli assessed as growth inhibition after 18 hrs by serial dilution method; format: functional; how it was run: as §1
Shigella sonnei = test: Antibacterial activity against Shigella sonnei assessed as growth inhibition after 18 hrs by serial dilution method; format: functional; how it was run: as §1
Salmonella typhi = test: Antibacterial activity against Salmonella typhi assessed as growth inhibition after 18 hrs by serial dilution method; format: functional, Salmonella enterica subsp. enterica serovar Typhi; conditions: Salmonella enterica

Structure (SMILES) | MIC (Staphylococcus aureus [1]) [µg/mL] | MIC (Klebsiella aerogenes) [µg/mL] | MIC (Staphylococcus aureus [2]) [µg/mL] | MIC (Proteus mirabilis) [µg/mL] | MIC (Escherichia coli) [µg/mL] | MIC (Shigella sonnei) [µg/mL] | MIC (Salmonella typhi) [µg/mL]
N[C@@H](C(=O)N[C@@H]1C(=O)N2C(C(=O)O)=C(Cc3ccccc3)CS[C@H]12)c1ccccc1 | 0.1 (≈ 0.236 µM) | 25 (≈ 59 µM) | 2.5 (≈ 5.9 µM) | 50 (≈ 118 µM) | 25 (≈ 59 µM) | 25 (≈ 59 µM) | 25 (≈ 59 µM)
N[C@@H](C(=O)N[C@@H]1C(=O)N2C(C(=O)O)=C(Cc3cccnc3)CS[C@H]12)c1ccccc1 | 0.25 (≈ 0.589 µM) | 2.5 (≈ 5.89 µM) | 2.5 (≈ 5.89 µM) | 5 (≈ 11.8 µM) | 2.5 (≈ 5.89 µM) | 2.5 (≈ 5.89 µM) | 1.25 (≈ 2.94 µM)
O=C(Cc1cccs1)N[C@@H]1C(=O)N2C(C(=O)O)=C(Cc3ccccc3)CS[C@H]12 | 0.05 (≈ 0.121 µM) | > 200 | 10 (≈ 24.1 µM) | > 200 | 200 (≈ 482 µM) | 200 (≈ 482 µM) | 200 (≈ 482 µM)
CC(=O)N[C@@H]1C(=O)N2C(C(=O)O)=C(Cc3ccccc3)CS[C@H]12 | 0.5 (≈ 1.5 µM) | > 500 | 2.5 (≈ 7.52 µM) | > 500 | > 500 | > 500 | 500 (≈ 1500 µM)
O=C(O)C1=C(Cc2ccccc2)CS[C@@H]2[C@H](NC(=O)C(F)(F)F)C(=O)N12 | 2.5 (≈ 6.47 µM) | > 500 | 12.5 (≈ 32.4 µM) | 500 (≈ 1290 µM) | > 500 | > 500 | > 500
N#CCC(=O)N[C@@H]1C(=O)N2C(C(=O)O)=C(Cc3ccccc3)CS[C@H]12 | 0.12 (≈ 0.336 µM) | > 500 | 0.5 (≈ 1.4 µM) | > 500 | 500 (≈ 1400 µM) | 500 (≈ 1400 µM) | 250 (≈ 700 µM)
O=C(COc1ccccc1)N[C@@H]1C(=O)N2C(C(=O)O)=C(Cc3ccccc3)CS[C@H]12 | 0.02 (≈ 0.0471 µM) | > 500 | 0.12 (≈ 0.283 µM) | 500 (≈ 1180 µM) | > 500 | > 500 | > 500
CCSCC(=O)N[C@@H]1C(=O)N2C(C(=O)O)=C(Cc3ccccc3)CS[C@H]12 | 0.12 (≈ 0.306 µM) | > 125 | 1.25 (≈ 3.18 µM) | > 125 | > 125 | > 125 | 125 (≈ 318 µM)
O=C(O)CSCC(=O)N[C@@H]1C(=O)N2C(C(=O)O)=C(Cc3ccccc3)CS[C@H]12 | 5 (≈ 11.8 µM) | > 500 | 25 (≈ 59.2 µM) | 125 (≈ 296 µM) | > 500 | 250 (≈ 592 µM) | 250 (≈ 592 µM)
O=C(O)C1=C(Cc2ccccc2)CS[C@@H]2[C@H](NC(=O)[C@H](O)c3ccccc3)C(=O)N12 | 0.12 (≈ 0.283 µM) | 50 (≈ 118 µM) | 12.5 (≈ 29.4 µM) | > 500 | 125 (≈ 294 µM) | 50 (≈ 118 µM) | 50 (≈ 118 µM)
O=C(O)C1=C(Cc2ccccc2)CS[C@@H]2[C@H](NC(=O)C(C(=O)Oc3ccccc3)c3ccccc3)C(=O)N12 (some centres undefined) | 2.5 (≈ 4.73 µM) | > 100 | 25 (≈ 47.3 µM) | 50 (≈ 94.6 µM) | > 100 | > 100 | > 100
O=C(Cc1ccncc1)N[C@@H]1C(=O)N2C(C(=O)O)=C(Cc3ccccc3)CS[C@H]12 | 0.05 (≈ 0.122 µM) | 100 (≈ 244 µM) | 5 (≈ 12.2 µM) | 100 (≈ 244 µM) | 50 (≈ 122 µM) | 50 (≈ 122 µM) | 50 (≈ 122 µM)
O=C(CSc1ccncc1)N[C@@H]1C(=O)N2C(C(=O)O)=C(Cc3ccccc3)CS[C@H]12 | 0.05 (≈ 0.113 µM) | > 500 | 2.5 (≈ 5.66 µM) | 250 (≈ 566 µM) | 250 (≈ 566 µM) | 250 (≈ 566 µM) | 250 (≈ 566 µM)
O=C(Cn1ncnn1)N[C@@H]1C(=O)N2C(C(=O)O)=C(Cc3ccccc3)CS[C@H]12 | 0.12 (≈ 0.3 µM) | 500 (≈ 1250 µM) | 1.25 (≈ 3.12 µM) | 125 (≈ 312 µM) | > 500 | 125 (≈ 312 µM) | > 500
C[C@@H](N)C(=O)N[C@@H]1C(=O)N2C(C(=O)O)=C(Cc3ccccc3)CS[C@H]12 | 5 (≈ 13.8 µM) | > 100 | 10 (≈ 27.7 µM) | > 100 | > 100 | > 100 | > 100
N[C@@H](C(=O)N[C@@H]1C(=O)N2C(C(=O)O)=C(Cc3ccccc3)CS[C@H]12)C1CC1 | 5 (≈ 12.9 µM) | > 250 | 12.5 (≈ 32.3 µM) | > 250 | > 250 | > 250 | > 250
N[C@@H](C(=O)N[C@@H]1C(=O)N2C(C(=O)O)=C(Cc3ccccc3)CS[C@H]12)c1ccc(O)cc1 | 0.12 (≈ 0.273 µM) | 5 (≈ 11.4 µM) | 1.25 (≈ 2.84 µM) | 25 (≈ 56.9 µM) | 12.5 (≈ 28.4 µM) | 12.5 (≈ 28.4 µM) | 5 (≈ 11.4 µM)
O=C(COc1ccccc1)N[C@@H]1C(=O)N2C(C(=O)O)=C(Cc3cccnc3)CS[C@H]12 | 0.02 (≈ 0.047 µM) | 500 (≈ 1180 µM) | 0.12 (≈ 0.282 µM) | 125 (≈ 294 µM) | 500 (≈ 1180 µM) | 500 (≈ 1180 µM) | 500 (≈ 1180 µM)
CCSCC(=O)N[C@@H]1C(=O)N2C(C(=O)O)=C(Cc3cccnc3)CS[C@H]12 | 0.05 (≈ 0.127 µM) | 50 (≈ 127 µM) | 1.25 (≈ 3.18 µM) | 25 (≈ 63.5 µM) | 50 (≈ 127 µM) | 50 (≈ 127 µM) | 50 (≈ 127 µM)
O=C(O)C1=C(Cc2cccnc2)CS[C@@H]2[C@H](NC(=O)[C@H](O)c3ccccc3)C(=O)N12 | 0.25 (≈ 0.588 µM) | 2.5 (≈ 5.88 µM) | 12.5 (≈ 29.4 µM) | 5 (≈ 11.8 µM) | 2.5 (≈ 5.88 µM) | 2.5 (≈ 5.88 µM) | 2.5 (≈ 5.88 µM)
O=C(Cc1ccncc1)N[C@@H]1C(=O)N2C(C(=O)O)=C(Cc3cccnc3)CS[C@H]12 | 0.12 (≈ 0.292 µM) | 10 (≈ 24.4 µM) | 25 (≈ 60.9 µM) | 10 (≈ 24.4 µM) | 25 (≈ 60.9 µM) | 25 (≈ 60.9 µM) | 10 (≈ 24.4 µM)
O=C(CSc1ccncc1)N[C@@H]1C(=O)N2C(C(=O)O)=C(Cc3cccnc3)CS[C@H]12 | < 0.02 | 5 (≈ 11.3 µM) | 1 (≈ 2.26 µM) | 100 (≈ 226 µM) | 25 (≈ 56.5 µM) | 25 (≈ 56.5 µM) | 10 (≈ 22.6 µM)
O=C(O)C1=C(Cc2cccnc2)CS[C@@H]2[C@H](NC(=O)C(C(=O)Oc3ccccc3)c3cccs3)C(=O)N12 (some centres undefined) | 12.5 (≈ 23.3 µM) | 12.5 (≈ 23.3 µM) | – | 12.5 (≈ 23.3 µM) | 12.5 (≈ 23.3 µM) | 12.5 (≈ 23.3 µM) | 50 (≈ 93.4 µM)
N[C@@H](C(=O)N[C@@H]1C(=O)N2C(C(=O)O)=C(Cc3cccnc3)CS[C@H]12)C1CC1 | 5 (≈ 12.9 µM) | 250 (≈ 644 µM) | 12.5 (≈ 32.2 µM) | 500 (≈ 1290 µM) | 500 (≈ 1290 µM) | 250 (≈ 644 µM) | 250 (≈ 644 µM)
NC(C(=O)N[C@@H]1C(=O)N2C(C(=O)O)=C(Cc3cccnc3)CS[C@H]12)c1cccs1 (some centres undefined) | 0.5 (≈ 1.16 µM) | 5 (≈ 11.6 µM) | 5 (≈ 11.6 µM) | 12.5 (≈ 29 µM) | 12.5 (≈ 29 µM) | 5 (≈ 11.6 µM) | 2.5 (≈ 5.81 µM)
O=C(Cc1cccs1)N[C@@H]1C(=O)N2C(C(=O)O)=C(Cc3cccnc3)CS[C@H]12 | 0.05 (≈ 0.12 µM) | 25 (≈ 60.2 µM) | 10 (≈ 24.1 µM) | 25 (≈ 60.2 µM) | 25 (≈ 60.2 µM) | 25 (≈ 60.2 µM) | 5 (≈ 12 µM)
NC(CC(=O)N[C@@H]1C(=O)N2C(C(=O)O)=C(Cc3cccnc3)CS[C@H]12)C1CC=CCC1 (mixture of isomers) | 0.5 | 125 | 1.25 | 250 | 125 | 125 | 125
CC1=C(C(=O)O)N2C(=O)[C@@H](NC(=O)[C@H](N)c3ccccc3)[C@H]2SC1 [CEPHALEXIN ANHYDROUS] | 1.25 (≈ 3.6 µM) | 5 (≈ 14.4 µM) | 5 (≈ 14.4 µM) | 12.5 (≈ 36 µM) | 12.5 (≈ 36 µM) | 5 (≈ 14.4 µM) | 5 (≈ 14.4 µM)
O=C(Cc1cccs1)N[C@@H]1C(=O)N2C(C(=O)[O-])=C(C[n+]3ccccc3)CS[C@H]12 [CEPHALORIDINE] | 0.02 (≈ 0.0481 µM) | 2.5 (≈ 6.02 µM) | 1.25 (≈ 3.01 µM) | 5 (≈ 12 µM) | 5 (≈ 12 µM) | 1.25 (≈ 3.01 µM) | 1.25 (≈ 3.01 µM)
CC(=O)OCC1=C(C(=O)O)N2C(=O)[C@@H](NC(=O)Cc3cccs3)[C@H]2SC1 [CEPHALOTHIN] | 0.12 (≈ 0.303 µM) | 5 (≈ 12.6 µM) | 0.5 (≈ 1.26 µM) | 5 (≈ 12.6 µM) | 5 (≈ 12.6 µM) | 5 (≈ 12.6 µM) | 12.5 (≈ 31.5 µM)
